In brackets after ≈: the same amount, converted by molar mass.
What was measured:
[1] = Aqueous solubility of the compound by HPLC analysis; format: physicochemical; details: water
In short: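 Solubility determined by HPLC measurement of the concentration in saturated aqueous solutions of the compounds.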

[2] = target: T1, MAP kinase-activated protein kinase 2 (Homo sapiens, UniProt P49137); assay: Inhibition of MAPKAPK2 at 30 uM by microfluidic mobility shift assay
In short: (§1)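 Single-concentration screen, singlicate, 30 uM final (diluted from 1 mM DMSO solutions), fluorescently tagged peptide substrate appropriate to each kinase, ATP at apparent Km for each protein. Phosphorylated and unphosphorylated peptides separated electrophoretically; conversion is the phosphorylated peak area over the sum of both peaks. No-inhibitor and no-ATP controls; H89 reference on each plate.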
Target sequence in this assay (P49137 whole entry, looked up): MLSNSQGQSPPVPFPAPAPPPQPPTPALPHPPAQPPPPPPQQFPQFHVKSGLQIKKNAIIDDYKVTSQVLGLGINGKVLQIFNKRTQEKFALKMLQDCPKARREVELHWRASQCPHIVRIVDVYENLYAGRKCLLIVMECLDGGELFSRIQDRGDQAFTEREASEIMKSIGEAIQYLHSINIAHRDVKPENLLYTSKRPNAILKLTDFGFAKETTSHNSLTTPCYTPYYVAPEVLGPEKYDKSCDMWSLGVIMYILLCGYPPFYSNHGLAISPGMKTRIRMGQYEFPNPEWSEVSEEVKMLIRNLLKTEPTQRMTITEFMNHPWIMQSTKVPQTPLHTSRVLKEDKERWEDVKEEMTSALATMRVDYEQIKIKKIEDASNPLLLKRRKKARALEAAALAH

[3] = target: T2, MAP kinase-activated protein kinase 5 (Homo sapiens) (UniProt Q8IW41); assay: Inhibition of PRAK1 at 30 uM by microfluidic mobility shift assay; in short: as §1
T2 sequence (whole entry): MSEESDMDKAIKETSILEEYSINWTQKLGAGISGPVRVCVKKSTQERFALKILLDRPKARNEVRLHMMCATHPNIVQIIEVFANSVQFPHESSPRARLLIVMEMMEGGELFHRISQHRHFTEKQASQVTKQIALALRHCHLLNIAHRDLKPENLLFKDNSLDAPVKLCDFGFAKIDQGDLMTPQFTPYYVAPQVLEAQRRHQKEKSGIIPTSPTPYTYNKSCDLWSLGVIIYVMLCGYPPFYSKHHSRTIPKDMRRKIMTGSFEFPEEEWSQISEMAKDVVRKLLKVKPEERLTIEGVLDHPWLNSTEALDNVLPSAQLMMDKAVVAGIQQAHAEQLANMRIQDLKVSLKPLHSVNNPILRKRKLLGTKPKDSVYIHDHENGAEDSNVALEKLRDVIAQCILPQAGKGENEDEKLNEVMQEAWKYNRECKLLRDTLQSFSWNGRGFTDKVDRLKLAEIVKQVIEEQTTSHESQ

[4] = target: Mitogen-activated protein kinase 3 (Homo sapiens) (UniProt P27361); assay: Inhibition of ERK1 at 30 uM by microfluidic mobility shift assay; in short: as §1
Sequence of Mitogen-activated protein kinase 3 (Homo sapiens) (P27361 whole entry): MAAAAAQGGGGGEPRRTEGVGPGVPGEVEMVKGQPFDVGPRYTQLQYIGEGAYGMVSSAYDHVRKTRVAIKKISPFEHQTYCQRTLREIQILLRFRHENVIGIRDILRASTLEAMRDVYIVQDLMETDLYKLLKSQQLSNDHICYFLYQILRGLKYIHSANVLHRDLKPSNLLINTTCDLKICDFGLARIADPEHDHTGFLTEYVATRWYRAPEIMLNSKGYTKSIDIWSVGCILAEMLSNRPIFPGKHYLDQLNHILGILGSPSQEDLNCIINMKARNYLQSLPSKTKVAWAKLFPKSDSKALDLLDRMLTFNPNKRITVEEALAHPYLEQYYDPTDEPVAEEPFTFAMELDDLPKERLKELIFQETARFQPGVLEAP

[5] = target: T3, Tyrosine-protein kinase Fyn (Homo sapiens, UniProt P06241); assay: Inhibition of FYN at 30 uM by microfluidic mobility shift assay; in short: as §1
Target sequence in this assay (P06241 2-537 limits assumed): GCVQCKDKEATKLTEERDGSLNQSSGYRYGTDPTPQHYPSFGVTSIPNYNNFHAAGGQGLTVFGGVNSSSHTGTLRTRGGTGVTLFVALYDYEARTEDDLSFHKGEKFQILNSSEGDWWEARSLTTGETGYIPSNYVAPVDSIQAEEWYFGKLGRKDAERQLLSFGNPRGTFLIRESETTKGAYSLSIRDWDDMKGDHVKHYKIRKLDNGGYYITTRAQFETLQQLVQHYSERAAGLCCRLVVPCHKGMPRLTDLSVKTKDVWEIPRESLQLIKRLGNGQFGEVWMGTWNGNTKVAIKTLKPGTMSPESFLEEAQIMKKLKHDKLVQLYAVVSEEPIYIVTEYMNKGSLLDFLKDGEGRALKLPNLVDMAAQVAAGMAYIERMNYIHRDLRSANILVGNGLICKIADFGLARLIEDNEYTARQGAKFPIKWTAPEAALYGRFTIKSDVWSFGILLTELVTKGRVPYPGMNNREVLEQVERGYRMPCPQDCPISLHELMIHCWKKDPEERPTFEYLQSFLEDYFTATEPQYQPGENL

[6] = target: T4, Tyrosine-protein kinase Lyn (Homo sapiens, UniProt P07948); assay: Inhibition of LYN at 30 uM by microfluidic mobility shift assay; in short: as §1
Target sequence in this assay (P07948 2-512 limits assumed): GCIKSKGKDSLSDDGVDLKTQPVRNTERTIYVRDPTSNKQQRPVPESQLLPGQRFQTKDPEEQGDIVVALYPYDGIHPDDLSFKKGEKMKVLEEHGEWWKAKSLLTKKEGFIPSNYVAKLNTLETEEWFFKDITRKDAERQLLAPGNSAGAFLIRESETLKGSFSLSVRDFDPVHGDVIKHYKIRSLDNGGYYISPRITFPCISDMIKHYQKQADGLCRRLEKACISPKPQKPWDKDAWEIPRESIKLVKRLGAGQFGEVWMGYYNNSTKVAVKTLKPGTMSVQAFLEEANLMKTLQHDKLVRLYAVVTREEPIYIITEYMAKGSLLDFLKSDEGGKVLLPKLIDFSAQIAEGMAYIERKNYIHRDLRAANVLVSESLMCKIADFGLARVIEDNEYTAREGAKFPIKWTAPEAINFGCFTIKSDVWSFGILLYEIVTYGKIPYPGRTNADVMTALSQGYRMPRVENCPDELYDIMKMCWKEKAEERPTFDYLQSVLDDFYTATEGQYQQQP

[7] = target: T5, Serine/threonine-protein kinase Chk2 (Homo sapiens, UniProt O96017); assay: Inhibition of CHK2 at 30 uM by microfluidic mobility shift assay; in short: as §1
T5 sequence (O96017 whole entry): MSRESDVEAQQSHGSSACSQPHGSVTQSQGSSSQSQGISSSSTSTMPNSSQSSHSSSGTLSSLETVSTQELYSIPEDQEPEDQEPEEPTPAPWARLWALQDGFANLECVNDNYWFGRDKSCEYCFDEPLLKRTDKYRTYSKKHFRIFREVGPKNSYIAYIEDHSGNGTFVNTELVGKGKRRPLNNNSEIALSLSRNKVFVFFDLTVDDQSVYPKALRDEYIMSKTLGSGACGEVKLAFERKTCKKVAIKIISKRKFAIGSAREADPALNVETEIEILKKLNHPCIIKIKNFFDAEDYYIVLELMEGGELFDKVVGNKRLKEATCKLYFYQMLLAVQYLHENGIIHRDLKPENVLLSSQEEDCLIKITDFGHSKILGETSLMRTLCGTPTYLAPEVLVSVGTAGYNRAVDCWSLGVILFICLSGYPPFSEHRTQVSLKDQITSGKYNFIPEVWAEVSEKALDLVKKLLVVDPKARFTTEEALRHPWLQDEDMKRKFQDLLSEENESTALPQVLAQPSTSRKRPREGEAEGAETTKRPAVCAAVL

[8] = target: T6, Tyrosine-protein kinase Lck (Homo sapiens, UniProt P06239); assay: Inhibition of LCK at 30 uM by microfluidic mobility shift assay; in short: as §1
Target sequence in this assay (P06239 2-509 limits assumed): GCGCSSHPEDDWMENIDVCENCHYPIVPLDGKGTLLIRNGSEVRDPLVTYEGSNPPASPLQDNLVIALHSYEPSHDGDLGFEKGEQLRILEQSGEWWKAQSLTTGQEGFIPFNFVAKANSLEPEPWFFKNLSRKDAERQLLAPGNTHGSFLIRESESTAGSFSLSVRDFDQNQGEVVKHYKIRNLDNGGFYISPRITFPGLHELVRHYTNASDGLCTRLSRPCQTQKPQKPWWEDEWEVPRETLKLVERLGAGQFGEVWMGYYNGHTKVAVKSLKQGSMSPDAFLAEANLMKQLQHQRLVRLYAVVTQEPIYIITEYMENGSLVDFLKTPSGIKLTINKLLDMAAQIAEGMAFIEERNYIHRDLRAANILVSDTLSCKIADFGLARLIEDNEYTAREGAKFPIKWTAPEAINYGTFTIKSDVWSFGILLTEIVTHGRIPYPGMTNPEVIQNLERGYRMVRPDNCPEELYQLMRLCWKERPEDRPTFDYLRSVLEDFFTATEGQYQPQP

[9] = target: Glycogen synthase kinase-3 beta (Homo sapiens) (UniProt P49841); assay: Inhibition of GSK3B at 30 uM by microfluidic mobility shift assay; in short: as §1
Sequence of Glycogen synthase kinase-3 beta (Homo sapiens) (P49841 whole entry, looked up): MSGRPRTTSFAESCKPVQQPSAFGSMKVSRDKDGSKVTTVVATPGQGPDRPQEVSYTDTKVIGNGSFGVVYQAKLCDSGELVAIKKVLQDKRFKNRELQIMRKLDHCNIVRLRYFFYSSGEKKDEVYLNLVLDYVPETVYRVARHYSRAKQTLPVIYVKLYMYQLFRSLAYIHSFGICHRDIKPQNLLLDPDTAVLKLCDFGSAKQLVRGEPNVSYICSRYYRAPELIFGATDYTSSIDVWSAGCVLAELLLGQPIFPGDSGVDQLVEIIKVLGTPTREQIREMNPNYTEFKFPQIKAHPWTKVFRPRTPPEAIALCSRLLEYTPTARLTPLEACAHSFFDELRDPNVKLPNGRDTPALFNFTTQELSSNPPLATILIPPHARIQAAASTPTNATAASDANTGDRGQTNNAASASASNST

[10] = target: Mitogen-activated protein kinase 1 (Homo sapiens) (UniProt P28482); assay: Inhibition of ERK2 at 30 uM by microfluidic mobility shift assay; in short: as §1
Sequence of Mitogen-activated protein kinase 1 (Homo sapiens) (P28482 whole entry): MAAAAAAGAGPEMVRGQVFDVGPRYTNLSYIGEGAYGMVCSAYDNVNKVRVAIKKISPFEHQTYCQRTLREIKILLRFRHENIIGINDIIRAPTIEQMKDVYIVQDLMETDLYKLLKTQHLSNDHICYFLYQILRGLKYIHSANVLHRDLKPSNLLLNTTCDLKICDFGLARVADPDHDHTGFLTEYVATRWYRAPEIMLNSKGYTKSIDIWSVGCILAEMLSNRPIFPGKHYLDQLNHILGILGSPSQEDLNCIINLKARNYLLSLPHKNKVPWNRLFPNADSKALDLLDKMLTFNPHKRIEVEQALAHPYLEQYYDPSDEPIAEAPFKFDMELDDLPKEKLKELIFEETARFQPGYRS

[11] = Inhibition of PKA at 30 uM by microfluidic mobility shift assay; in short: as §1
[12] = target: RAC-beta serine/threonine-protein kinase (Homo sapiens) (UniProt P31751); assay: Inhibition of AKT2 at 30 uM by microfluidic mobility shift assay; in short: as §1
Sequence of RAC-beta serine/threonine-protein kinase (Homo sapiens) (P31751 whole entry): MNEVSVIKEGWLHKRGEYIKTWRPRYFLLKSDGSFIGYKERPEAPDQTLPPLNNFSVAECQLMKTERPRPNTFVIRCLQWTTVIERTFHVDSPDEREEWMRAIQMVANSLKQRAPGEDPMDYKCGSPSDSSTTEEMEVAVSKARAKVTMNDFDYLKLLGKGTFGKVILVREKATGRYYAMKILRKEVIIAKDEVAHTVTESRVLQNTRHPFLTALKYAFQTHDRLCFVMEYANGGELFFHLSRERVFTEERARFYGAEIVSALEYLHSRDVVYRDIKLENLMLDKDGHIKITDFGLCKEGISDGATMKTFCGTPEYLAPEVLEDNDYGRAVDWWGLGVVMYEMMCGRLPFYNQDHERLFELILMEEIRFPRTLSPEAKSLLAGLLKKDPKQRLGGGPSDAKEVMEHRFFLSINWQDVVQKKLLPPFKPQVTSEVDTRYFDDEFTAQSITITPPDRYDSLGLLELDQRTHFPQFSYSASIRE

MCF7 = assay: Growth inhibition of human MCF7 cells; format: functional
[13] = target: T1, MAP kinase-activated protein kinase 2; assay: Inhibition of MAPKAPK2 by microfluidic mobility shift assay
In short: (§2)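 IC50 determined in the mobility shift format: a fluorescently tagged peptide substrate appropriate to each kinase, ATP at its apparent Km for each protein, and electrophoretic separation of phospho and unphosphorylated peptide. Percent conversion is the ratio of the phosphopeptide peak area to the total peak area. Controls were no inhibitor and no ATP.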

Aurora kinase A = Aurora kinase A (Homo sapiens, UniProt O14965); assay: Inhibition of AurA by microfluidic mobility shift assay; in short: as §2
Sequence of Aurora kinase A (O14965 whole entry, canonical isoform): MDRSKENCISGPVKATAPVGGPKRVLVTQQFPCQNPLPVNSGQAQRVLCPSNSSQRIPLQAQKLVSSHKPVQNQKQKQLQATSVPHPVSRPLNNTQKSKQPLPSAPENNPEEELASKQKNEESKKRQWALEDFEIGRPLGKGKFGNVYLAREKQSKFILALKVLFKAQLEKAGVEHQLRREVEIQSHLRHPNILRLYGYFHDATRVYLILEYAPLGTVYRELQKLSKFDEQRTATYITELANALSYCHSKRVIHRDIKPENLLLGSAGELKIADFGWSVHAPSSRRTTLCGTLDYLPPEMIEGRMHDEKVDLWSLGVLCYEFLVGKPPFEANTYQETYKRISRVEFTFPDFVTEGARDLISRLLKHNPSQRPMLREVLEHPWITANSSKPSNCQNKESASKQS

[14] = target: Casein kinase I isoform delta (Homo sapiens, UniProt P48730); assay: Inhibition of CK1delta by microfluidic mobility shift assay; in short: as §2
Sequence of Casein kinase I isoform delta (P48730 whole entry, canonical isoform): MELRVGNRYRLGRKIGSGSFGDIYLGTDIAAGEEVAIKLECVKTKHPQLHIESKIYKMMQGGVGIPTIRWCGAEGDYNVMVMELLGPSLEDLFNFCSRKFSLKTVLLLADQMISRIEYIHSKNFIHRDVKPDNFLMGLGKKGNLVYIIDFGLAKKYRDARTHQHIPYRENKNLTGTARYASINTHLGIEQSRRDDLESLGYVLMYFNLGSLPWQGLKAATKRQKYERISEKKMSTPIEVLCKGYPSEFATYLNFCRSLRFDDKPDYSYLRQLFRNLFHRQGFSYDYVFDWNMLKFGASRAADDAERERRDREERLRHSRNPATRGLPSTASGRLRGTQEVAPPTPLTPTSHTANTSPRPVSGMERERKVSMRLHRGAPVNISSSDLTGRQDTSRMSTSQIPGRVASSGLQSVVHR

[15] = target: Serine/threonine-protein kinase Chk1 (Homo sapiens, UniProt O14757); assay: Inhibition of CHK1 by microfluidic mobility shift assay; in short: as §2
[16] = target: Tyrosine-protein kinase ABL1 (Homo sapiens, UniProt P00519); assay: Inhibition of ABL by microfluidic mobility shift assay; in short: as §2
[17] = target: T3, Tyrosine-protein kinase Fyn; assay: Inhibition of FYN by microfluidic mobility shift assay; in short: as §2
[18] = target: T4, Tyrosine-protein kinase Lyn; assay: Inhibition of LYN by microfluidic mobility shift assay; in short: as §2
[19] = target: T5, Serine/threonine-protein kinase Chk2; assay: Inhibition of CHK2 by microfluidic mobility shift assay; in short: as §2
[20] = target: T6, Tyrosine-protein kinase Lck; assay: Inhibition of LCK by microfluidic mobility shift assay; in short: as §2
[21] = target: Proto-oncogene tyrosine-protein kinase Src (Homo sapiens, UniProt P12931); assay: Inhibition of SRC by microfluidic mobility shift assay; in short: as §2
[22] = Inhibition of PKA by microfluidic mobility shift assay; in short: as §2

Structure (SMILES)	solubility [1]	inhibition [2]	inhibition [3]	inhibition [4]	inhibition [5]	inhibition [6]	inhibition [7]	inhibition [8]	inhibition [9]	inhibition [10]	inhibition [11]	inhibition [12]	also measured
Cc1cc2c(c(NC(=O)Nc3ccccc3)nn2C)c(=O)[nH]1	< 0.001 mg/mL	0%	4%	4%	7%	16%	2%	12%	2%	7%	-6%	11%	
Cc1cc2c(c(N)nn2C)c(=O)[nH]1	1.22 mg/mL (≈ 6830 µM)	29%	5%	-2%	-8%		3%	-1%	1%	8%	-3%	4%	
Nc1c2c(=O)[nH]c(-c3ccccn3)cc2nn1-c1ccccc1		4%	2%	4%	96%	97%	3%	91%	11%	6%	0%	8%	GI50 (MCF7): 0.21 µM
Cn1nc(N)c2c(=O)[nH]c(-c3ccccc3)cc21	0.076 mg/mL (≈ 316 µM)	37%	11%	19%	26%	22%	16%	22%	66%	13%	7%	4%	
Cc1cc2[nH]nc(N)c2c(N2CCCCC2)n1	0.794 mg/mL (≈ 3430 µM)	-1%	10%	6%	53%	45%	33%	48%	55%	6%	86%	11%	
CN1CCN(c2ccc(-c3cc4c(c(N)nn4C)c(=O)[nH]3)cc2)CC1	0.055 mg/mL (≈ 163 µM)	45%	26%	13%	65%	54%	53%	65%	45%	4%	81%	-1%	IC50 [13]: 35 µM; IC50 (Aurora kinase A): 33 µM; IC50 [14]: 39 µM; IC50 [15]: 24 µM; IC50 [16]: 7.8 µM; IC50 [17]: 17 µM; IC50 [18]: 14 µM; IC50 [19]: 34 µM; IC50 [20]: 18 µM; IC50 [21]: 7.7 µM; IC50 [22]: 5.2 µM
Nc1n[nH]c2c3c([nH]c(=O)c12)CCCC3		5%	0%	5%	11%	12%	7%	7%	23%	6%	2%	-1%	
Nc1c2c(=O)[nH]c(-c3ccccc3)cc2nn1-c1ccccn1		6%	-1%	2%	41%	40%	18%	15%	41%	0%	-3%	0%	
Cc1cc2[nH]nc(N)c2c(=O)[nH]1	1.64 mg/mL (≈ 9960 µM)	30%	8%	4%	2%	3%	27%	6%	18%	0%	57%	8%	
Nc1n[nH]c2cc(-c3ccncc3)[nH]c(=O)c12		37%	13%	57%	28%	39%	34%	37%	95%	38%	55%	4%	
COC(=O)CCc1c(C)[nH]c(=O)c2c(N)nn(C)c12	0.469 mg/mL (≈ 1770 µM)	11%	2%	10%	7%	6%	-1%	9%	17%	5%	3%	3%	
CC(=O)Nc1nn(C)c2cc(-c3ccccc3)[nH]c(=O)c12	0.079 mg/mL (≈ 280 µM)	9%	3%	3%	21%	13%	4%	8%	17%	2%	-2%	40%	

Source: ChEMBL document CHEMBL1811853, “Design and evaluation of 3-aminopyrazolopyridinone kinase inhibitors inspired by the natural product indirubin” (Bioorg Med Chem, 2011)
